Measurements published in ChEMBL document CHEMBL4138099, “Design, synthesis and biological evaluation of uncharged catechol derivatives as selective inhibitors of PTP1B” (Eur J Med Chem, 2017).
Active and inactive are the calls of the source. The rule behind the calls is not given here.

Assays:
[1] = molecular target: T1, Tyrosine-protein phosphatase non-receptor type 1 (Homo sapiens, UniProt P18031); assay: Inhibition of recombinant GST-tagged PTP1B catalytic domain (1 to 321 residues) (unknown origin) expressed in Escherichia coli BL21(DE3) using pNPP as substrate after 30 mins by spectrophotometer
T1 sequence (P18031 whole entry): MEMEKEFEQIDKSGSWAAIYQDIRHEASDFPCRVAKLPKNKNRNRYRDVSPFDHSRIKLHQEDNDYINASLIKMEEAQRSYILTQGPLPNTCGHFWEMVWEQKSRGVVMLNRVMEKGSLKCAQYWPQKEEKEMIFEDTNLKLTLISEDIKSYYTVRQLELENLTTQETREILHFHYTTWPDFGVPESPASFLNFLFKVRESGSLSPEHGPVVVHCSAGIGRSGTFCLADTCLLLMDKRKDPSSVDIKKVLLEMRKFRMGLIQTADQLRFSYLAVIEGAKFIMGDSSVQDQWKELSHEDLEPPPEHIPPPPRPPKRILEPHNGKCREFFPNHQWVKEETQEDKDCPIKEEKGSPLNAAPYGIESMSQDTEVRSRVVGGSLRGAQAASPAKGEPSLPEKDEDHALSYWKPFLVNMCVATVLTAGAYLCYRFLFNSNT
Outline: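 Assay at 37 °C, pH 7.5, in 10 mM Tris-HCl, 25 mM NaCl, 1 mM EDTA and 2 mM DTT, with 4 mM pNPP and 60 nM PTP1B. Inhibitor was added from DMSO at final 100 to 0.01 µM, and the reaction was started with enzyme. After 30 min it was stopped with 1 N NaOH and read at 405 nm. IC50 came from a sigmoidal fit of relative activity versus concentration.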

[2] = molecular target: T2, Tyrosine-protein phosphatase non-receptor type 2 (Homo sapiens, UniProt P17706); assay: Inhibition of TCPTP (unknown origin) using pNPP as substrate after 30 mins by spectrophotometer
T2 sequence (P17706 whole entry): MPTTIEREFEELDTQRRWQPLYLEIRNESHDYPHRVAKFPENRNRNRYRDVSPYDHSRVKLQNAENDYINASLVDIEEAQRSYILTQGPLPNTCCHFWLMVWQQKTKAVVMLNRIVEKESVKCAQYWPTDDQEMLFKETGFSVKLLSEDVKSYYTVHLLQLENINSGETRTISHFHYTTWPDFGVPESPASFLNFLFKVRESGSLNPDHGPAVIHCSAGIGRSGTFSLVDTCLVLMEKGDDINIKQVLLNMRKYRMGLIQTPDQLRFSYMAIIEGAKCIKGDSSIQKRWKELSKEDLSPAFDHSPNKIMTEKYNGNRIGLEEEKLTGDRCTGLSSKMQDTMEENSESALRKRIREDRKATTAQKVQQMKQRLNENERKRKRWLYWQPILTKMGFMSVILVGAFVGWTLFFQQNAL

Homo sapiens = organism: Homo sapiens; assay: Selectivity ratio of IC50 for TCPTP (unknown origin) to IC50 for recombinant GST-tagged PTP1B catalytic domain (1 to 321 residues) (unknown origin)
[3] = molecular target: T3, Tyrosine-protein phosphatase non-receptor type 1 (Homo sapiens) (UniProt P18031); assay: Inhibition of recombinant GST-tagged PTP1B catalytic domain (1 to 321 residues) (unknown origin) expressed in Escherichia coli BL21(DE3) at 1 mM using pNPP as substrate after 30 mins by spectrophotometric method relative to control
T3 sequence (whole entry): T1 sequence (P18031 whole entry)
Outline: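 PTP1B (60 nM) reacted with 4 mM pNPP at 37 °C and pH 7.5 in 10 mM Tris-HCl, 25 mM NaCl, 1 mM EDTA, 2 mM DTT. The compound was added from DMSO at 1% v/v. The reaction was started with enzyme and stopped with 1 N NaOH after 30 min. p-Nitrophenol was read at 405 nm, and activity was taken relative to control.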

[4] = molecular target: T3, Tyrosine-protein phosphatase non-receptor type 1 (Homo sapiens); assay: Competitive inhibition of recombinant GST-tagged PTP1B catalytic domain (1 to 321 residues) (unknown origin) expressed in Escherichia coli BL21(DE3) at 1 to 8 uM using varying levels of pNPP as substrate after 30 mins by spectrophotometric method
Outline: (§1)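 PTP1B-catalysed pNPP hydrolysis read by absorbance of p-nitrophenol at 405 nm, run with pNPP at 0.5, 1.0, 2.0, 4.0 and 8.0 mM, with and without inhibitor. Inhibition mode was assigned from double-reciprocal (1/v) plots.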

[5] = molecular target: T4, Tyrosine-protein phosphatase non-receptor type 1 (Mus musculus) (UniProt P35821); assay: Inhibition of PTP1B in mouse C2C12 cells assessed as increase in insulin stimulated IRbeta phosphorylation at 2 uM preincubated for 1 hr followed by 100 nM insulin addition measured after 30 mins by immunoblot method; format: cell-based
T4 sequence (whole entry): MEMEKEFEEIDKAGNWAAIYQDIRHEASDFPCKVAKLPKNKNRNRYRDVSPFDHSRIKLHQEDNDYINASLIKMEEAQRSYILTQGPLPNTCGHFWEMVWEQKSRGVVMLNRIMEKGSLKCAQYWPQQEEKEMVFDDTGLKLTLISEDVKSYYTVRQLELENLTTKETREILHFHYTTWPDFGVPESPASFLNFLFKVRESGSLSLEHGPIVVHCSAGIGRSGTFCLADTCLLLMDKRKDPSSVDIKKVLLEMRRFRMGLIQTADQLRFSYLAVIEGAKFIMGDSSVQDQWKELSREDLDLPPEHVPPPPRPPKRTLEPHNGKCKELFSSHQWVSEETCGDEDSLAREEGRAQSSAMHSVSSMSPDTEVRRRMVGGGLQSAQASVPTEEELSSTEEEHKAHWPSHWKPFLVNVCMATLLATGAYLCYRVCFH
Outline: (§2)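 C2C12 myoblasts were grown in DMEM with 10% fetal calf serum and differentiated to myotubes in 10% horse serum. Myotubes were serum-starved 24 h, then given inhibitor at 0.5–4 µM in serum-free DMEM and stimulated with 100 nM insulin for 30 min at 37 °C. RIPA lysates (10 µg protein) were immunoblotted for phospho-proteins, detected by ECL and quantified by densitometry.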

[6] = molecular target: T4, Tyrosine-protein phosphatase non-receptor type 1 (Mus musculus); assay: Inhibition of PTP1B in mouse C2C12 cells assessed as increase in insulin stimulated IRS-1 phosphorylation at 2 uM preincubated for 1 hr followed by 100 nM insulin addition measured after 30 mins by immunoblot method; format: cell-based; outline: as §2
[7] = molecular target: T4, Tyrosine-protein phosphatase non-receptor type 1 (Mus musculus); assay: Inhibition of PTP1B in mouse C2C12 cells assessed as increase in insulin stimulated AKT phosphorylation at 2 uM preincubated for 1 hr followed by 100 nM insulin addition measured after 30 mins by immunoblot method; format: cell-based; outline: as §2
[8] = molecular target: T3, Tyrosine-protein phosphatase non-receptor type 1 (Homo sapiens); assay: Competitive inhibition of recombinant GST-tagged PTP1B catalytic domain (1 to 321 residues) (unknown origin) expressed in Escherichia coli BL21(DE3) at 1 to 4 uM using varying levels of pNPP as substrate after 30 mins by spectrophotometric method; outline: as §1

Oc1ccc(-c2nnc(SCc3ccccc3)o2)cc1O
IC50 [1]: 31.6 µM

COCCc1ccc(Oc2ccc(OC(=O)CSc3nnc(-c4ccc(O)c(O)c4)o3)cc2)cc1
IC50 [1]: 22.8 µM

O=C(CSc1nnc(-c2ccc(O)c(O)c2)o1)Oc1ccc(Oc2ccccc2)cc1
IC50 [1]: 9.33 µM

CC(C)c1ccc(Oc2ccc(OC(=O)CSc3nnc(-c4ccc(O)c(O)c4)o3)cc2)cc1
IC50 [1]: 11 µM

COc1ccc(OC(=O)CSc2nnc(-c3ccc(O)c(O)c3)o2)cc1
IC50 [1]: 6.02 µM
IC50 [2]: > 100 µM
Ratio IC50 (Homo sapiens): > 16.6

O=C(CSc1nnc(-c2ccc(O)c(O)c2)o1)Oc1ccc(Oc2ccc(OCc3ccccc3)cc2)cc1
IC50 [1]: 21.4 µM

CCOc1ccc(OC(=O)CSc2nnc(-c3ccc(O)c(O)c3)o2)cc1
IC50 [1]: 7.94 µM

O=C(CSc1nnc(-c2ccc(O)c(O)c2)o1)Oc1ccccc1
IC50 [1]: 8.09 µM

Oc1ccc(-c2ncc(-c3ccc(Oc4ccc(-c5ccccc5)cc4)cc3)o2)cc1O
IC50 [1]: 6.25 µM
IC50 [2]: 5.01 µM
Ratio IC50 (Homo sapiens): 0.8

COC(=O)CSc1nnc(-c2ccc(O)c(O)c2)o1
IC50 [1]: 35.6 µM

CCC(C)(C)c1ccc(Oc2ccc(-c3cnc(-c4ccc(O)c(O)c4)o3)cc2)cc1
IC50 [1]: 3.6 µM

CC(C)c1ccc(Oc2ccc(-c3cnc(-c4ccc(O)c(O)c4)o3)cc2)cc1
IC50 [1]: 7.44 µM

Cc1ccc(OC(=O)CSc2nnc(-c3ccc(O)c(O)c3)o2)cc1
IC50 [1]: 4.74 µM

COCCc1ccc(Oc2ccc(-c3cnc(-c4ccc(O)c(O)c4)o3)cc2)cc1
IC50 [1]: 19.1 µM

O=C(CSc1nnc(-c2ccc(O)c(O)c2)o1)Oc1ccc(C(F)(F)F)cc1
IC50 [1]: 21.4 µM

O=C(CSc1nnc(-c2ccc(O)c(O)c2)o1)c1ccccc1
IC50 [1]: 15.5 µM

O=Cc1ccc(O)c(O)c1
inhibition [3]: 29%

CCOc1ccc(Oc2ccc(-c3cnc(-c4ccc(O)c(O)c4)o3)cc2)cc1
IC50 [1]: 20.8 µM

COc1ccc(Oc2ccc(-c3cnc(-c4ccc(O)c(O)c4)o3)cc2)cc1
IC50 [1]: 6.92 µM

CCOc1ccc(Oc2ccc(OC(=O)CSc3nnc(-c4ccc(O)c(O)c4)o3)cc2)cc1
IC50 [1]: 17 µM

Cc1ccc(Oc2ccc(-c3cnc(-c4ccc(O)c(O)c4)o3)cc2)cc1
IC50 [1]: 0.807 µM
inhibition [4]: Active

CC(C)(C)c1ccc(Oc2ccc(OC(=O)CSc3nnc(-c4ccc(O)c(O)c4)o3)cc2)cc1
IC50 [1]: 10.5 µM

Oc1ccc(-c2ncc(-c3ccc(Oc4ccccc4)cc3)o2)cc1O
IC50 [1]: 2.63 µM

CC(C)(C)c1ccc(Oc2ccc(-c3cnc(-c4ccc(O)c(O)c4)o3)cc2)cc1
IC50 [1]: 0.487 µM
IC50 [2]: 13.3 µM
Ratio IC50 (Homo sapiens): 27.3
inhibition [5]: Active
inhibition [6]: Active
inhibition [7]: Active
inhibition [8]: Active

O=C(CSc1nnc(-c2ccc(O)c(O)c2)o1)Oc1ccc(Br)cc1
IC50 [1]: 115 µM

O=C(CSc1nnc(-c2ccc(O)c(O)c2)o1)Oc1ccc(OCc2ccccc2)cc1
IC50 [1]: 7.79 µM

Cc1ccc(Oc2ccc(C(=O)CSc3nnc(-c4ccc(O)c(O)c4)o3)cc2)cc1
IC50 [1]: 3.89 µM
IC50 [2]: 8.73 µM
Ratio IC50 (Homo sapiens): 2.24
